Assay results from PMC7668563 (International journal of molecular biology (Edmond, Okla.), 2020).

Legend:
[1] = biological target: T1, apo-human transferrin (apo-hTf) (Homo sapiens, UniProt P02787); experiment: UV-Vis absorbance titration of apo-hTf; assay type: binding; conditions: for Ka at 280 nm: absorbance at 280 nm; for Association constants, Ka, 280 nm: absorbance of apo-hTf at 280 nm, pH 7.4
[2] = biological target: T1, apo-human transferrin (apo-hTf); experiment: Far-UV circular dichroism titration of apo-hTf, secondary structure content
In short: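 Apo-hTf (4.0×10−7 mol L−1) in 2 mM Tris-HCl pH 7.4 was titrated with a 1.0×10−3 mol L−1 stock of test compound in Tris-HCl/2% DMSO, to final 0–2.4×10−6 mol L−1. Far-UV CD was recorded from 190–250 nm under nitrogen in a 1.0 cm cell: six scans at 100 nm/min. Baseline was buffer ± DMSO at room temperature. α-Helix was derived from MRE at 208 nm; β-sheet and random coil by the CD-RRG method.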

[3] = biological target: T1, apo-human transferrin (apo-hTf); experiment: Fluorescence resonance energy transfer; assay type: binding; conditions: for Förster critical energy transfer distance R0 / binding distance r (donor-acceptor): k^2=2/3, n=1.336, ØD=0.118; for efficiency of energy transfer E: room temperature, 1.0×10^−5 mol L^−1 each
In short: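 Emission spectrum of 1.0×10−5 mol L−1 apo-hTf and absorption spectrum of 1.0×10−5 mol L−1 test compound were recorded in 20 mM Tris-HCl pH 7.4 at room temperature, 260–450 nm, and their spectral overlap determined. E was calculated from apo-hTf fluorescence without and with equimolar test compound. R0 and donor–acceptor distance r came from Förster equations.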

[4] = test system: human colorectal adenocarcinoma cell line, HT-29; experiment: MTT cell viability assay on HT-29, 72 h exposure; assay type: cell-based; conditions: read-out: IC50 (±SD), HT-29, HT-29, 72 h of exposure
In short: (§1)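 HT-29 was grown in McCoy's 5A with 10% FBS. MCF-7 was grown in MEM with 10% FBS and 0.01 mg/mL insulin. Both were kept at 37°C, 5% CO2, trypsinized at 70–80% confluency and seeded at 1.5×10^4 cells/well for 24 h. Cells were then exposed for 72 h to test compound in 5% DMSO/95% medium, with DMSO-medium controls. MTT was added as a 2.67 mg/mL solution for 2 h. Formazan was dissolved in 10% Triton X-100/isopropanol and read at A570 minus A620. IC50 came from a sigmoidal fit of viability vs log concentration, eight replicas, triplicate, ±SD.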

[5] = biological target: T1, apo-human transferrin (apo-hTf); experiment: Fluorescence quenching of apo-hTf; assay type: binding; conditions: for biomolecular quenching rate constant kq: kq=Ksv/τ0; for Stern-Volmer quenching constant Ksv / number of binding sites n: pH 7.4; for quenching association constant Ka: pH 7.4, modified Stern-Volmer
In short: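 Intrinsic fluorescence of apo-hTf in Tris-HCl pH 7.4 was titrated with test compound (Tris-HCl/2% DMSO). Conditions: excitation 280 nm, emission 290–500 nm, slits 10/5 nm, 1.0 cm quartz cell, at 296, 303, 310 and 317 K, triplicate titrations. Intensities were corrected for inner filter effect using absorbances at excitation and emission wavelengths. Ksv came from Stern-Volmer plots of F0/F vs [Q]; kq = Ksv/τ0 (τ0 ~1.0×10−8); Ka and n came from the modified Stern-Volmer equation.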

[6] = biological target: T1, apo-human transferrin (apo-hTf); experiment: Thermodynamic parameters of apo-hTf complex formation; assay type: binding; conditions: for ∆H° / ∆S°: pH 7.4, from Ksv at 296-317 K
In short: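 Ksv values were obtained from apo-hTf fluorescence quenching at pH 7.4 at 296, 303, 310 and 317 K. ΔH°, ΔS° and ΔG° were derived from linear regression of ln(Ksv) vs 1/T (Van't Hoff equation).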

[7] = test system: human breast adenocarcinoma cell line, MCF-7; experiment: MTT cell viability assay on MCF-7, 72 h exposure; assay type: cell-based; conditions: for IC50 (±SD), MCF-7: MCF-7, 72 h of exposure
In short: as §1

T1 sequence (P02787 20-698): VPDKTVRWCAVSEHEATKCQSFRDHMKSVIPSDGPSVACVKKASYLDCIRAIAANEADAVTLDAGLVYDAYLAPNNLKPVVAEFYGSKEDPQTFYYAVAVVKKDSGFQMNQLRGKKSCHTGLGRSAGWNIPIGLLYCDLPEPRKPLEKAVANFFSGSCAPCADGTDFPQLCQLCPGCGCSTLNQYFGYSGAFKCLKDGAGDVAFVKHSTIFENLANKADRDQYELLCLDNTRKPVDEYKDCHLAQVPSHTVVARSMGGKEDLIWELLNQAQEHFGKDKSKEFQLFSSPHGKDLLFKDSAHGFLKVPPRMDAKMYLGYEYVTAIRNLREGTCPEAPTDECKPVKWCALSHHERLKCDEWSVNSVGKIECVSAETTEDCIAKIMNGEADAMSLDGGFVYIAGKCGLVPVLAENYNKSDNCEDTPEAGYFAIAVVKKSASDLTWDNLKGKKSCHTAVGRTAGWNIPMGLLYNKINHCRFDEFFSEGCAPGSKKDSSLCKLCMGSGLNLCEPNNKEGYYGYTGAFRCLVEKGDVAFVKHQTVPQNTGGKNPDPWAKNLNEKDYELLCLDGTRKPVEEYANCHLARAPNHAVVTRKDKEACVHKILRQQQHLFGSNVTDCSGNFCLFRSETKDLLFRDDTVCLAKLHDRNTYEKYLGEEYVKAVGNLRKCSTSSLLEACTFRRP

## C1CCCC1.C1CCCC1.[Cl][Nb][Cl] [Cp2NbCl2]
[1]
  Ka at 280 nm: 3000 M⁻¹
  Association constants, Ka, 280 nm: 3 10^3 M^−1
[2]; compound concentration 0.4 (M)
  other secondary structure content of apo-hTf: 19.5%
  random coil content of apo-hTf: 33.8%
  α-helix content of apo-hTf: 29%
  β-sheet content of apo-hTf: 17.7%
[2]; compound concentration 0.8 (M)
  other secondary structure content of apo-hTf: 19.4%
  random coil content of apo-hTf: 34%
  α-helix content of apo-hTf: 28.7%
  β-sheet content of apo-hTf: 17.9%
[2]; compound concentration 1.2 (M)
  other secondary structure content of apo-hTf: 19.7%
  random coil content of apo-hTf: 34.2%
  α-helix content of apo-hTf: 27.6%
  β-sheet content of apo-hTf: 18.5%
[2]; compound concentration 1.6 (M)
  other secondary structure content of apo-hTf: 19.8%
  random coil content of apo-hTf: 34.4%
  α-helix content of apo-hTf: 26.9%
  β-sheet content of apo-hTf: 18.9%
[2]; compound concentration 2 (M)
  other secondary structure content of apo-hTf: 20.2%
  random coil content of apo-hTf: 34.6%
  α-helix content of apo-hTf: 26.2%
  β-sheet content of apo-hTf: 19%
[2]; compound concentration 2.4 (M)
  other secondary structure content of apo-hTf: 20.4%
  random coil content of apo-hTf: 34.8%
  α-helix content of apo-hTf: 25.4%
  β-sheet content of apo-hTf: 19.4%
[3]
  Förster critical energy transfer distance R0: 2.56 nm
  binding distance r (donor-acceptor): 3.04 nm
  efficiency of energy transfer E: 0.26
[4]
  IC50: 266 µM
[5]; 296 K
  biomolecular quenching rate constant kq: 2.523e+12 M⁻¹ s⁻¹
  Stern-Volmer quenching constant Ksv: 25230 M⁻¹
  number of binding sites n: 1.26
  quenching association constant Ka: 325300 M⁻¹
[5]; 303 K
  biomolecular quenching rate constant kq: 2.804e+12 M⁻¹ s⁻¹
  Stern-Volmer quenching constant Ksv: 28040 M⁻¹
  number of binding sites n: 1.27
  quenching association constant Ka: 408100 M⁻¹
[5]; 310 K
  biomolecular quenching rate constant kq: 3.056e+12 M⁻¹ s⁻¹
  Stern-Volmer quenching constant Ksv: 30560 M⁻¹
  number of binding sites n: 1.28
  quenching association constant Ka: 485500 M⁻¹
[5]; 317 K
  biomolecular quenching rate constant kq: 3.323e+12 M⁻¹ s⁻¹
  Stern-Volmer quenching constant Ksv: 33230 M⁻¹
  number of binding sites n: 1.29
  quenching association constant Ka: 562300 M⁻¹
[6]; 296 K
  ∆G°: -5.963 kcal/mol
[6]; 303 K
  ∆G°: -6.164 kcal/mol
[6]; 310 K
  ∆G°: -6.362 kcal/mol
[6]; 317 K
  ∆G°: -6.561 kcal/mol
[6]
  ∆H°: 2.431 kcal/mol
  ∆S°: 118.65 J/mol K
[7]; read-out: IC50 (±SD), MCF-7, MCF-7, 72 h of exposure
  IC50: 1300 µM

## [Cl][Zr+2][Cl].c1cc[cH-]c1.c1cc[cH-]c1 [Cp2ZrCl2]
[1]
  Ka at 280 nm: 2220 M⁻¹
  Association constants, Ka, 280 nm: 2.22 10^3 M^−1
[2]; compound concentration 0.4 (M)
  other secondary structure content of apo-hTf: 18.9%
  random coil content of apo-hTf: 33.8%
  α-helix content of apo-hTf: 29.2%
  β-sheet content of apo-hTf: 18.1%
[2]; compound concentration 0.8 (M)
  other secondary structure content of apo-hTf: 18.8%
  random coil content of apo-hTf: 33.9%
  α-helix content of apo-hTf: 29.1%
  β-sheet content of apo-hTf: 18.2%
[2]; compound concentration 1.2 (M)
  other secondary structure content of apo-hTf: 18.8%
  random coil content of apo-hTf: 33.9%
  α-helix content of apo-hTf: 29%
  β-sheet content of apo-hTf: 18.3%
[2]; compound concentration 1.6 (M)
  other secondary structure content of apo-hTf: 18.9%
  random coil content of apo-hTf: 33.9%
  α-helix content of apo-hTf: 28.8%
  β-sheet content of apo-hTf: 18.4%
[2]; compound concentration 2 (M)
  other secondary structure content of apo-hTf: 18.9%
  random coil content of apo-hTf: 34%
  α-helix content of apo-hTf: 28.6%
  β-sheet content of apo-hTf: 18.5%
[2]; compound concentration 2.4 (M)
  other secondary structure content of apo-hTf: 18.9%
  random coil content of apo-hTf: 34.1%
  α-helix content of apo-hTf: 28.4%
  β-sheet content of apo-hTf: 18.6%
[3]
  Förster critical energy transfer distance R0: 7.3 nm
  binding distance r (donor-acceptor): 10.03 nm
  efficiency of energy transfer E: 0.129
[4]
  IC50: 774 µM
[5]; 296 K
  biomolecular quenching rate constant kq: 2.39e+11 M⁻¹ s⁻¹
  Stern-Volmer quenching constant Ksv: 2390 M⁻¹
  number of binding sites n: 1.07
  quenching association constant Ka: 4400 M⁻¹
[5]; 303 K
  biomolecular quenching rate constant kq: 1.97e+11 M⁻¹ s⁻¹
  Stern-Volmer quenching constant Ksv: 1970 M⁻¹
  number of binding sites n: 1.03
  quenching association constant Ka: 2600 M⁻¹
[5]; 310 K
  biomolecular quenching rate constant kq: 1.79e+11 M⁻¹ s⁻¹
  Stern-Volmer quenching constant Ksv: 1790 M⁻¹
  number of binding sites n: 1.01
  quenching association constant Ka: 2000 M⁻¹
[5]; 317 K
  biomolecular quenching rate constant kq: 1.5e+11 M⁻¹ s⁻¹
  Stern-Volmer quenching constant Ksv: 1500 M⁻¹
  number of binding sites n: 1
  quenching association constant Ka: 1600 M⁻¹
[6]; 296 K
  ∆G°: -4.57 kcal/mol
[6]; 303 K
  ∆G°: -4.584 kcal/mol
[6]; 310 K
  ∆G°: -4.598 kcal/mol
[6]; 317 K
  ∆G°: -4.613 kcal/mol
[6]
  ∆H°: -3.975 kcal/mol
  ∆S°: 8.41 J/mol K
[7]
  IC50 (±SD), MCF-7: proliferative activity
[7]; listed as Cp^2ZrCl^2
  IC50 (±SD), MCF-7: Proliferative
